Common to all, as to format: functional
For assay [1], the species on record is Cavia porcellus. Briefly: Inhibition of electrically induced contractions on the guinea pig ileum. The settings on record: read-out: ED50 (the source's name). Put shortly: (§1)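 Guinea pig ileum contractions evoked by coaxial stimulation at 0.1 Hz, 0.5-ms pulses, supramaximal voltage, recorded isometrically; dose-response curves built with 15-min washout between doses.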

Assay [2] relates to Mus musculus. The assay can be described thus: Antinociceptive activity of subcutaneously administered compound (20 mg) in acetic acid (AA) induced writhing mice. Summed up: (§2)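 Male TFW mice, groups of five to six, given drug subcutaneously (10 mL kg-1), then ip acetic acid 0.6% at 25 mL kg-1. Writhes counted for 5 min beginning 15 min after acetic acid. ED50 = dose reducing writhes 50% versus vehicle, by linear regression.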
Background: Writhing tests count abdominal constrictions after an irritant is injected.

In assay [3] the test system is Mus musculus. The assay can be described thus: Antinociceptive activity of subcutaneously administered compound in phenyl-p-benzoquinone induced writhing mice. Conditions: Mus musculus, sc; read-out: ED50. Summed up:
(§3)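 Groups of five to six female CD1 mice given drug subcutaneously (10 mL kg-1) 30 min before ip phenyl-p-benzoquinone 2.5 mg kg-1. Writhes (abdominal constrictions/hind-limb extensions) counted over 2.5 min from 10 min post-PBQ. ED50, the dose giving 50% fewer writhes than vehicle, from linear regression.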

The subject of assay [4] is Mus musculus. Briefly: Antinociceptive activity of perorally administered compound (20 mg) in phenyl-p-benzoquinone induced writhing mice. Summed up: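 Female CD1 mice (Charles River), groups of five to six, dosed orally by blunt intragastric needle (10 mL kg-1) 30 min before ip PBQ at 2.5 mg kg-1. Abdominal constrictions/hind-limb extensions were counted over 2.5 min starting 10 min after PBQ. ED50 is the dose halving writhes versus vehicle, estimated by linear regression.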

The next assay deals with Rodentia sp. The assay can be described thus: Antinociceptive activity in the hot plate test (central activity) in rodents, when compound administered subcutaneously at 100 mg. Put shortly:
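Male CFLP mice, groups of five to six, placed on a copper surface held at 55 °C; latency to paw licking/shaking or jumping recorded, 30-s cut-off. Drug given subcutaneously at 10 mL kg-1. ED50 = dose doubling response latency versus vehicle, by parallel-line probit analysis.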
In general terms: Thermal pain tests record how soon the animal reacts.

Assay [5] is filed under the species Mus musculus. Briefly: Dose ratio in the presence and absence of the peripheral opioid antagonist in N-methyl-nalorphine in AA writhing mice. Summed up: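 Acetic acid (0.6%, ip) writhing in male TFW mice; N-methylnalorphine 11.5 mg kg-1 ip 20 min before subcutaneous agonist. Writhes counted 5 min from 15 min post-irritant. Dose ratio taken as the shift between parallel regression lines with and without antagonist.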

The subject of assay [6] is Mus musculus. The assay can be described thus: Antinociceptive activity of subcutaneously administered compound (1 mg) in phenyl-p-benzoquinone induced writhing mice. Put shortly:
(§4)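 Female CD1 mice (Charles River), groups of five to six, given vehicle or drug sc (10 mL kg-1) 30 min before ip phenyl-p-benzoquinone at 2.5 mg kg-1 (10 mL kg-1). Writhes were counted for 2.5 min from 10 min post-irritant. ED50, the dose giving a 50% reduction in writhes relative to vehicle, was obtained by linear regression.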

The subject of assay [7] is Mus musculus. Briefly: (§5) Antinociceptive activity of subcutaneously administered compound (10 mg) in phenyl-p-benzoquinone induced writhing mice. Summed up:
as §4

Assay [8] has as its system Mus musculus. Briefly: Antinociceptive activity of subcutaneously administered compound (10) in phenyl-p-benzoquinone induced writhing mice. Summed up:
as §3

Assay [9] concerns Mus musculus. The assay can be described thus: Antinociceptive activity of subcutaneously administered compound in acetic acid (AA) induced writhing mice. Conditions: sc. Summed up: as §2
Assay [10] relates to Mus musculus. The description is as §5. Summed up:
as §3
The source holds these as a separate data set.

Assay [11] has as its system Mus musculus. Briefly: Antinociceptive activity of perorally administered compound (50 mg) in phenyl-p-benzoquinone induced writhing mice. Put shortly: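 Female CD1 mice, groups of five to six, dosed orally by blunt intragastric needle (10 mL kg-1) 30 min before ip phenyl-p-benzoquinone 2.5 mg kg-1. Abdominal constrictions/hind-limb extensions counted over 2.5 min starting 10 min after PBQ. ED50 = dose halving writhes versus vehicle, by linear regression.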

Assay [12] deals with Mus musculus. Briefly: Antinociceptive activity in the hot plate test (central activity) in rodents, when compound administered subcutaneously at 50 mg. Put shortly: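 Male CFLP mice (Hacking and Churchill), groups of five to six, dosed sc at 10 mL kg-1 and placed on a copper surface held at 55 °C. Signs of discomfort (paw licking/shaking, jumping) were scored, with a 30-s cut-off. ED50 is the dose doubling response latency versus vehicle, estimated by parallel-line probit analysis.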

Assay [13] has as its system Cavia porcellus. The assay can be described thus: Inhibition of electrically induced contractions on the guinea pig ileum at […] after dosing. Summed up: as §1

SMILES strings stand for the structures.

The source of these data is ChEMBL document CHEMBL1124464, “Peripherally acting enkephalin analogues. 2. Polar tri- and tetrapeptides” (1989).

One may read the Inhibition as the relative decrease from the control value, in per cent. A low value points to a response near the control. As usually defined, the ED50 is the dose that gives a 50% effect, or the effect in half of the subjects. Take `CC(=O)O.CCN(CCc1ccc(Cl)c(Cl)c1)C(=O)CNC(=O)[C@@H](CCCN=C(N)N)NC(=O)[C@@H](N)Cc1ccc(O)cc1`: the EC50 in the assay listed under Cavia porcellus [1] was 12.5 nM. Moreover, the Inhibition was 0% with Mus musculus [2], 0% in the assay on Mus musculus [4] and roughly 100% in the assay with Rodentia sp.. In addition, the ED50 in the assay on Mus musculus [3] was 4.7 mg/kg. Moreover, in the assay listed under Mus musculus [5], the Ratio is listed as 0.5.
On to `CC(=O)O.CCN(CCc1ccc2ccccc2c1)C(=O)CNC(=O)[C@@H](CCCN=C(N)N)NC(=O)[C@H](Cc1ccc(O)cc1)N=C(N)N`, for which the Inhibition stood at 0% in the assay with Mus musculus [4] and 11% in the assay with Mus musculus [6].
`CC(=O)O.CCN(CCc1ccccc1C(F)(F)F)C(=O)CNC(=O)[C@@H](CCCN=C(N)N)NC(=O)[C@H](Cc1ccc(O)cc1)N=C(N)N`: the EC50 in the assay filed under Cavia porcellus [1] worked out at 28.4 nM. In addition, the Inhibition is 40% with Mus musculus [7] and 0% in the assay with Mus musculus [4].
`CC(=O)O.CCN(CCc1ccccc1C(F)(F)F)C(=O)CNC(=O)[C@@H](CCCN=C(N)N)NC(=O)[C@@H](N)Cc1ccc(O)cc1`: in the assay listed under Cavia porcellus [1], the EC50 is 72.1 nM. The Inhibition in the assay with Mus musculus [4] was 0%; in the assay with Mus musculus [8] it was 33%.
In the case of `CC(=O)O.CCN(Cc1ccc([N+](=O)[O-])cc1)C(=O)CNC(=O)[C@@H](CCCN=C(N)N)NC(=O)[C@@H](N)Cc1ccc(O)cc1`, the EC50 in the assay listed under Cavia porcellus [1] came to 9.7 nM. For the same molecule, the ED50 in the assay with Mus musculus [9] was 0.02 mg/kg. Moreover, the Inhibition in the assay on Mus musculus [10], with Mus musculus [11] and in the assay with Mus musculus [12] was 0% each time. Further, in the assay filed under Mus musculus [5], the Ratio is 2.8.
Take `CC(=O)O.CCN(CCNC(=O)[C@@H](CCCN=C(N)N)NC(=O)[C@@H](N)Cc1ccc(O)cc1)CCc1ccc([N+](=O)[O-])cc1`: the Inhibition in the assay on Cavia porcellus [13] is reported as 25%.
